From article PMC7346273 (ACS Omega, 2020)

Target: Aβ40 (Homo sapiens, UniProt P05067)
Assay: Aβ40 aggregation inhibition and fibril destabilization
Assay type: biochemical
Conditions: synthetic peptides
Outline: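 Aβ40 was pre-treated in HFIP (1.0 mg/mL), lyophilized, stored at −20 °C, redissolved in DMSO to 5 mM and sonicated 10 min. It was diluted into PBS pH 7.5 with 0.2% SDS (100 μM final) and incubated at 37 °C for 7 days, with test compound added before incubation or to preformed aggregates. Samples were imaged by acoustic AC-mode AFM. ThT was read immediately (Aβ40 5 μM, ThT 20 μM; ex 450 nm, em 480–600 nm) with the no-Aβ40 background subtracted; mean ± SD, three independent experiments.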

Chain of Aβ40 (P05067 672-711 limits assumed): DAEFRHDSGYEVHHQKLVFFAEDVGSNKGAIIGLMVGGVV

## KAISFSK [Peptide P1]
Aβ40/peptide = 10:1, 7 days, ThT 20 μM, Aβ40 5 μM
  ThT fluorescence of treated Aβ40 compared to control: even higher ThT fluorescence
Aβ40/peptide = 10:1, PBS pH 7.5 with 0.2% SDS, 37 °C, 7 days
  effect on Aβ40 aggregation (AFM): aggravated the aggregation tendency
